Source: PubChem BioAssay
Granule exo inh – blocks lytic granule exocytosis | inhibition, % at 10 µM | 360,000 compounds, 0.66% hits | TALL-104 LAMP-1 surface exposure, flow cytometry; cells stimulated with thapsigargin and PMA;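 active = inhibition above about 55%, limit read from the data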
ABHD5-PLIN5 inh – ABHD5-PLIN5 protein interaction inhibition; Split G. princeps luciferase complementation, luminescence, 4 h; inhibition, % at 4 µM; 360,000 compounds, 0.78% hits; AID 602281;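 active = inhibition above the mean inhibition across every tested compound plus 3 SD, cut at about 22% in these data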
PfG6PD inh – PfG6PD (Plasmodium falciparum) enzyme inhibition | PfGluPho enzyme, NADPH resazurin-diaphorase fluorescence | inhibition, % at 20 µM | 350,000 compounds, 0.78% hits | AID 504690;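 active = inhibition reaching at least a set limit at 20 µM in the primary screen, cut at about 59% in these data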
HKDC1 inh – inhibitors of human hexokinase HKDC1. recombinant HKDC1, G6PDH/diaphorase resazurin coupled fluorescence. inhibition, % at 20 µM. 340,000 compounds, 0.16% hits;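 active = inhibition above about 35% when tested at 20 µM, limit read from the data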
Target sequence (Q2TB90 whole entry, looked up): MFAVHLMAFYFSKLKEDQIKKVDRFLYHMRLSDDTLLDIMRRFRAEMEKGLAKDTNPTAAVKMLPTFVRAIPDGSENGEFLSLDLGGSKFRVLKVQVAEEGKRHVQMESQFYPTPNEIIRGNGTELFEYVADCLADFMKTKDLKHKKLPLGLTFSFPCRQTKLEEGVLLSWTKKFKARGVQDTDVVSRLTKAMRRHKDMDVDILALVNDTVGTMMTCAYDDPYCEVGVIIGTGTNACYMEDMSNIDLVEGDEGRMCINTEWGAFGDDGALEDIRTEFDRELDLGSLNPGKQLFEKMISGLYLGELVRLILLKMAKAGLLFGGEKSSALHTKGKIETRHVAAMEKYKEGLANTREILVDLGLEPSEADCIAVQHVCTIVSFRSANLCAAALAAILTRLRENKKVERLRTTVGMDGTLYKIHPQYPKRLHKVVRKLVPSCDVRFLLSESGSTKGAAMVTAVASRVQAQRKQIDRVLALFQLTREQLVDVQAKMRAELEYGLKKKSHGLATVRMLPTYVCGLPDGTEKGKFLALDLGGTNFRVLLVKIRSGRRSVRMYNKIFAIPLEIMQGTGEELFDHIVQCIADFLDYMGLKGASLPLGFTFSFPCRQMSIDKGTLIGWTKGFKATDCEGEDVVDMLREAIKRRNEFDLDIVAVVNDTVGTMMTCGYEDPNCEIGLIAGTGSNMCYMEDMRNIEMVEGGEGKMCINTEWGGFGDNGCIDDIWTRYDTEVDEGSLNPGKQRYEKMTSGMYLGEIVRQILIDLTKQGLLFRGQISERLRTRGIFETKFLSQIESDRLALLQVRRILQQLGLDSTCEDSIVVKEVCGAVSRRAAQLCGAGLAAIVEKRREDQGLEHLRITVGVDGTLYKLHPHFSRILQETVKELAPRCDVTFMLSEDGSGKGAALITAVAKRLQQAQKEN
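Assay system: in-house recombinant HK5 (HKDC1) enzyme. Input: HKDC1 at 5 µg/mL. Medium: Tris pH 8.0 buffer with MgCl2, Tween-20, BSA, BME. Dosing: single 20 µM dose. Schedule: 90 min reaction incubation at room temperature, dark. Signal: resazurin-to-resorufin fluorescence via G6PDH and diaphorase coupling, 525/613 nm. Controls: DMSO-enzyme wells negative, buffer-substituted wells positive.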
A number is an active result; – = inactive; · = not tested or not shown. Sampled rows, rich in hits. Any-hit rate of the full collection: about 2.2%.

SMILES	Granule exo inh	ABHD5-PLIN5 inh	PfG6PD inh	HKDC1 inh
O=C(/C=C/c1ccco1)c1cccnc1	–	–	–	–
O=C1S/C(=C/c2ccc(N3CCOCC3)o2)C(=O)N1Cc1ccc(F)cc1	78	–	–	–
CC(C)(C)c1ccc(-n2nc(C#N)c(Cl)cc2=O)cc1	–	32	–	–
CC(=O)OC(C)C1C2=C(C(=O)CC1(C)O)C(=O)c1c(ccc(-c3ccc4c(c3O)C(=O)C3=C(C4=O)C(C(C)OC(C)=O)C(C)(O)CC3=O)c1O)C2=O (configuration not stated)	–	–	61	–
COc1ccc(-c2nc3ccccc3c(=O)n2CCOc2cc(C)ccc2C)cc1	–	–	–	–
CC(=O)C1=C(c2ccc(Br)cc2)C(=O)c2ccccc2C1=O	–	–	106	83
CCOc1ccc(C2C(C(=O)Nc3ccccc3)=C(C)N=c3s/c(=C/c4cccc(OCC(=O)O)c4)c(=O)n32)cc1 (configuration not stated)	–	–	–	–
CCCC(C)C(=O)Nc1cc(S(=O)(=O)N2CCCCC2)ccc1N1CCOCC1 (configuration not stated)	–	–	–	–
O=C1S/C(=C\c2ccc(N3CCOCC3)o2)C(=O)N1Cc1ccc(F)cc1	–	–	60	–
CC(C(=O)OCC(=O)N1CCN(c2ccccc2)CC1)N1C(=O)c2ccccc2C1=O (configuration not stated)	–	–	–	–
Clc1ccc(C2=NCCN2)cc1	–	–	–	–
Cc1ccccc1CN(C)CCS(=O)(=O)c1cc(Cl)ccc1Cl	–	23	–	–
Oc1cc2c(cc1C(c1ccc(Cl)c(Cl)c1)N1CCCC1)OCO2 (configuration not stated)	–	–	62	–
CC(C)=C[C@@H]1C[C@H](C)[C@H]2CC[C@H](C)c3c(O)c(O)c(C)c1c32	–	–	79	–
CC(C)CN=Cc1c(O)c([N+](=O)[O-])cc2oc3c(c12)CCCC3	95	–	–	–
O=C(C[n+]1ccc(/C=C/c2ccccc2)cc1)c1ccc2c(c1)OCCO2	–	23	–	–
CN1C(=O)/C(=N\OC(=O)c2cccc3ccccc23)c2ccccc21	80	–	–	–
CCC(C)NC(=O)C1CCN(S(=O)(=O)c2ccc(Br)s2)CC1 (configuration not stated)	–	–	–	–
N#Cc1cccc(C=C(C(=O)c2ccccc2)c2ccccc2)c1	–	22	·	·
COc1ccc(/C=C/c2c([N+](=O)[O-])c(=O)n(C)c(=O)n2C)cc1O	–	–	–	–
N#C/C(=C\c1ccc([N+](=O)[O-])o1)C(=O)Nc1ccc(F)cc1	86	–	–	–
O=C1CCSC2=C1SCc1sccc12	–	22	·	·
CCOc1c(N2CC(C)OC(C)C2)c(=O)c1=O (configuration not stated)	–	–	–	–
COc1ccc(NC(=O)CN(C)C(=O)c2oc3c(ccc4ccccc43)c2C)cc1	–	–	–	–
CC1(C(=O)Nc2ccc(Cl)c(Cl)c2)CCN1C(=O)C1CCCCC1 (configuration not stated)	–	–	·	·
SMILES	Granule exo inh	ABHD5-PLIN5 inh	PfG6PD inh	HKDC1 inh
CC(OC(=O)c1ccc(S(C)(=O)=O)c([N+](=O)[O-])c1)C(=O)NC1C2CC3CC(C2)CC1C3 (configuration not stated)	–	23	·	·
Nc1nnc(N)c2ccccc12	–	–	–	–
O=C1C(Br)=C(c2ccccc2)C(c2ccccc2)=C1c1ccccc1	106	–	–	–
Cc1ccc(-n2c(=S)[nH]c3sc4c(c3c2=O)CCc2ccccc2-4)cc1	–	–	–	–
CC(=O)N1CCN(c2cc(N3CCCC3)c(F)cc2[N+](=O)[O-])CC1	–	–	–	–
CN(C(=O)COc1ncnc2sccc12)C1CCCCC1	–	–	–	–
COC(=O)c1cccc(-n2sc3ccccc3c2=O)c1	–	91	117	–
CN(C)CCNC(=O)COc1ccc(C23CC4CC(CC(C4)C2)C3)cc1	–	23	–	–
O=C1CC(=C(c2ccccc2)c2ccccc2)C(=O)N1CCCCN1CCN(c2ccccc2)CC1	58	–	–	–
Nc1nnc(CCS(=O)(=O)c2cc(Cl)ccc2Cl)s1	–	–	–	–
O=c1c2ccccc2sn1-c1ccc(F)cc1	–	71	113	–
COc1ccc(C(=O)O/N=C2\C(=O)N(C)c3ccccc32)cc1	66	–	–	–
CC(C)C[C@H]1CN=C(Nc2ccccc2)N1CC1CCC(C(C)(C)C)CC1 (some centres not stated)	93	–	–	–
Cc1nn(C)c(Cl)c1/C=N/OC(=O)c1ccccc1	–	–	–	–
Cc1ccc(NC(=O)CCC(=O)c2cccs2)c(O)c1	–	–	–	–
COCCNc1nc(NCc2ccc(NC(C)=O)cc2)c2sc(-c3ccccc3)cc2n1	–	–	·	·
O=c1c2c(nc3n1CCS3)c1cc(F)ccc1n2Cc1cc(=O)n2cc(Cl)ccc2n1	·	·	62	–
CCn1c(SCc2nc3ccccc3[nH]2)nnc1-c1cccs1	–	–	–	–
CCN1Cc2c(/C=C/c3ccccc3)nc3ccc(OC)cc3c2N(c2cccc(Cl)c2)C1	65	–	–	–
COc1ccc(C(C(=O)NCc2ccccc2)N(Cc2ccco2)C(=O)c2snc(C(N)=O)c2N)cc1OC (configuration not stated)	56	–	–	–
COc1ccc(OC)c2sc(N(CCCN(C)C)C(=O)CCS(=O)(=O)c3ccccc3)nc12	–	39	–	–
CC1=C(Nc2ccc(C(=O)O)cc2)C(=O)c2ccccc2C1=O	–	–	–	–
CCCOC1CCCN(C(=O)CCc2nnc(-c3ccc4c(c3)OCO4)o2)C1 (configuration not stated)	–	–	–	–
CCOC(=O)c1ccc(-c2ccc3ncnc(NCc4csc(C)n4)c3c2)o1	–	–	·	·
c1ccc(CCNc2ccc3ncc(-c4cccc5ccccc45)n3n2)nc1	–	–	·	·
SMILES	Granule exo inh	ABHD5-PLIN5 inh	PfG6PD inh	HKDC1 inh
O=C(Cn1c2ccc(F)cc2c2nc3n(c(=O)c21)CCS3)Nc1ccc(Cl)cc1F	–	–	–	–
Cc1ccc(-n2ncc(C(=O)Nc3cc(Cl)cc(Cl)c3)c2C2CCNCC2)cc1C	88	–	–	–
O=S1(=O)C=C(SCCN2CCCCC2)c2ccccc21	63	–	–	–
CCOC(=O)CCCc1ccc(/C(C)=N/NC(N)=S)cc1	–	–	–	–
CSc1nc(C)c(C(=O)C[n+]2ccc(C)cc2)cc1C#N	76	–	–	–
CCCNC(=O)C1(C)CCN(Cc2ccc(-n3ccnc3)cc2)C1 (configuration not stated)	–	–	·	·
[O-][n+]1c(/C=C/c2ccccc2)ccc2ccccc21	87	–	–	–
O=C1c2ccccc2C(=O)N1SC1CCCCC1	87	–	–	–
O=C(NCC(=O)N1CCN(c2ccccc2F)CC1)c1ccc(Br)o1	–	–	–	–
COc1ccc(C(=O)Oc2ccc3oc(=O)sc3c2)cc1	–	23	–	–
O=C(COc1ccccc1-c1ccccc1)N/N=C/c1cccc2ccccc12	–	–	–	–
